An excerpt weighted towards active compounds, which were near 1.9% of everything screened.
procasp7 counter = procaspase-7 activators, primary screen, counter-screen for procaspase-3 activator project, biochemical, absorbance, HTS, human. recombinant procaspase-7, Ac-DEVD-pNA absorbance 405 nm; D23A/D198A/D206A triple mutant, cannot self-cleave; scale: DMSO 0, 5 µM enzyme 100. activation, % at 8.5 µM. 330,000 compounds, 0.093% hits. AID 463210, 2010;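 active means percent activation above the screen-wide mean plus 3 SD, cut at about 25% in these data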
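Detection: p-Nitroaniline absorbance at 405 nm, read at 0 and 120 min; system: Uncleavable procaspase-7 mutant enzyme; evaluation: % activation from two-timepoint absorbance difference, scaled to controls; times: 1 h enzyme–compound preincubation and 2 h substrate reaction, both 25 °C; buffer or medium: Zinc-free HEPES pH 7.4 with 300 mM NaCl, 0.01% Triton X-100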
IDE act = human IDE activators in live cells, primary screen, fluorescence polarization, HEK cells, FAbeta-B substrate; Insulin-degrading enzyme (Homo sapiens), P14735; FAbeta-B cleavage; 0% vehicle, 100% cell-free pure enzyme wells; activation, % at 5.96 µM; 340,000 compounds, 0.073% hits; AID 493087, 2011;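 active means activation above the mean of all tested compounds plus 3 SD, set per screening campaign, cut at about 17% in these data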
PHOSPHO1 inh = PubChem AID 1565. recombinant PHOSPHO1, absorbance phosphatase assay. inhibition, % at 13.3 µM. 290,000 compounds, 1.1% hits; in the data active means inhibition above about 60%
proCasp3 act = activators of human procaspase-3 D3A mutant, primary screen, biochemical, absorbance, PC-3 D3A mutant, single concentration | Caspase-3 (Homo sapiens), P42574 | recombinant procaspase-3 D3A, Ac-DEVD-pNA absorbance 405 nm | activation, % at 8.5 µM | 330,000 compounds, 0.11% hits | AID 463141, 2010;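 active means activation above the mean of all tested compounds plus 3 SD, cut at about 21% in these data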;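 further: 0% = DMSO alone and 100% = DMSO wells spiked with extra 5 µM PC-3 D3A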
Target sequence (P42574 whole entry D9A/D28A/D175A): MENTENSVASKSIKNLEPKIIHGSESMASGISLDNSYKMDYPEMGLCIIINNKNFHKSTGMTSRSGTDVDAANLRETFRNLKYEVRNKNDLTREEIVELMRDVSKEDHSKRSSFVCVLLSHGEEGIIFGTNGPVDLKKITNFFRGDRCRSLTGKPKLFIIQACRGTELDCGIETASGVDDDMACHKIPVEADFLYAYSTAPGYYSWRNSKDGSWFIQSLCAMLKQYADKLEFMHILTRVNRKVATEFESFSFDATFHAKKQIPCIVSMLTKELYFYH
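assay system = Procaspase-3 D3A mutant | signal = absorbance at 405 nm, 0 and 120 min | times = 1 h preincubation plus 2 h reaction at 25 °C | repeats = single replicate | read-out = % activation between DMSO and enzyme-spiked controls | medium = Zinc-free HEPES saline buffer with Triton X-100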
UBC13 polyUb = UBC13 polyubiquitin chain formation inhibitors, primary screen, biochemical, TR-FRET, uHTS. inhibition, % at 20 µM. AID 485273, 2010. 330,000 compounds, 0.47% hits; in the data active means inhibition above about 45%, passing the limit was not always enough
Target sequence (P61088 whole entry, looked up): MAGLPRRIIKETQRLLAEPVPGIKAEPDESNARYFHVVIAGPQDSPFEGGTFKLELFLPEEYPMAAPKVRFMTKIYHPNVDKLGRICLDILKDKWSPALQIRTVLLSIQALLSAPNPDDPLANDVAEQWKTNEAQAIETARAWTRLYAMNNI
IDE inh = human IDE inhibitors in live cells, primary screen, fluorescence polarization, HEK cells, FAbetaB substrate. Insulin-degrading enzyme (Homo sapiens), P14735. FAbetaB cleavage. inhibition, % at 5.59 µM. 320,000 compounds, 0.41% hits;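 active means percent inhibition above the average of all tested compounds plus 3 SD, set per screening campaign, cut at about 16% in these data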;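 further: IDE supplied by intact live HEK cells; FP after avidin binding of uncleaved biotin substrate so inhibition keeps polarization high; 0% = DMSO wells and 100% = 60 µM reference IDE inhibitor Ii1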
The depositor's hits bear a star.

COc1cccc(NC(=O)C2CCN(C(=O)NC3CCCCC3)CC2)c1 was read as procasp7 counter -2, IDE act 8, PHOSPHO1 inh 63*, proCasp3 act 1, UBC13 polyUb 3 and IDE inh -3.
For Cc1ncc(CO)c(/C=N/NC(=O)c2cc3c(s2)CCCC3)c1O the results were procasp7 counter 26*, IDE act -18, PHOSPHO1 inh 8, proCasp3 act 31*, UBC13 polyUb 24 and IDE inh 11.
CC(C)CC(=O)Nc1nnc(SCC(=O)NC2CCCCC2)s1 was read as procasp7 counter 0, IDE act 4, PHOSPHO1 inh 32, proCasp3 act 8, UBC13 polyUb -8 and IDE inh 2.
O=C(CNC(=O)c1ccc(Br)cc1)OCc1cc([N+](=O)[O-])cc2c1OCOC2 was read as procasp7 counter 8, IDE act -2, PHOSPHO1 inh 68*, proCasp3 act 1, UBC13 polyUb -11 and IDE inh 3.
For O=C(NCCc1csc(-c2ccc(Cl)cc2)n1)c1ccco1 the results were procasp7 counter -3, IDE act -1, PHOSPHO1 inh 8, proCasp3 act 0, UBC13 polyUb -2 and IDE inh 11.
`COc1ccc(-n2c(COc3ccccc3)n[nH]c2=S)cc1` gave procasp7 counter 0, IDE act 0, PHOSPHO1 inh -51, proCasp3 act -1, UBC13 polyUb -6 and IDE inh 6.
Screening CCc1ccc(Nc2nc3ccccc3c(=O)s2)cc1 returned procasp7 counter 2, IDE act 3, PHOSPHO1 inh -11, proCasp3 act 1, UBC13 polyUb 26 and IDE inh 4.
`O=C1N=C(c2ccccc2)S/C1=C\c1cccs1` gave procasp7 counter -28, IDE act -3, PHOSPHO1 inh 95*, proCasp3 act -14, UBC13 polyUb -28 and IDE inh 1.
S=C(NN=C1C2CC3CC(C2)CC1C3)Nc1ccccc1 was read as procasp7 counter 2, IDE act 2, PHOSPHO1 inh 92*, proCasp3 act -9, UBC13 polyUb -16 and IDE inh 3.
Screening O=C(Cc1ccccc1)NNC(=S)NC(=O)c1cccs1 returned procasp7 counter -3, PHOSPHO1 inh 86*, proCasp3 act -5, UBC13 polyUb -6 and IDE inh 7.
Cc1cc(F)ccc1S(=O)(=O)N1CCCOC1CNC(=O)C(=O)NC1CCCCC1 (stereo unspecified) was read as procasp7 counter 3, IDE act 7, PHOSPHO1 inh 8, proCasp3 act 6, UBC13 polyUb -5 and IDE inh 2.
Screening Cc1ccc(S(=O)(=O)N2CCC[C@H]2C(=O)Nc2ccc(F)cc2C)cc1 returned procasp7 counter -5, IDE act -1, proCasp3 act -3, UBC13 polyUb 0 and IDE inh 1.
For Cc1[nH]n(-c2ccccc2)c(=O)c1/C=N/Nc1nncc(-c2ccccc2)n1 the results were procasp7 counter -7, IDE act 3, PHOSPHO1 inh 67*, proCasp3 act 0, UBC13 polyUb -37 and IDE inh 1.
Screening CC(=O)c1ccccc1C(=O)N1CCC(n2nccc2NC(=O)C2CC2)CC1 returned IDE act 3, PHOSPHO1 inh 66* and UBC13 polyUb 7.
For c1ccc(-c2nnc(SCc3nc4ccccc4[nH]3)n2Cc2ccco2)nc1 the results were procasp7 counter 8, IDE act -1, PHOSPHO1 inh 72*, proCasp3 act 10, UBC13 polyUb 0 and IDE inh 1.
CC(C)CCNC(=O)C(c1ccc(O)cc1)N(C(=O)C1COc2ccccc2O1)c1cccc(O)c1 (stereo unspecified) was read as procasp7 counter 3, IDE act -6, PHOSPHO1 inh 64*, proCasp3 act -2, UBC13 polyUb 5 and IDE inh -4.
`CC1Cc2ccccc2N1Cc1cccc([N+](=O)[O-])c1` (stereo unspecified) gave procasp7 counter -9, IDE act -2, PHOSPHO1 inh 28, proCasp3 act 7, UBC13 polyUb -11 and IDE inh -3.
`Cc1c(/C(O)=C2/C(=O)C(=O)N(CCN3CCOCC3)C2c2ccccn2)cnn1-c1ccccc1` (stereo unspecified) gave procasp7 counter -2, PHOSPHO1 inh 60*, proCasp3 act -5, UBC13 polyUb -16 and IDE inh 4.
